We go through 6 compounds from ChEMBL document CHEMBL2331506, “Design, synthesis, antiviral and cytostatic evaluation of novel isoxazolidine nucleotide analogues with a carbamoyl linker” (Bioorg Med Chem, 2013).

The test system of series [1] is Feline coronavirus. Put plainly: Antiviral activity against Feline coronavirus infected in cat CRFK cells assessed as reduction of virus-induced cytopathogenicity at 250 uM. The class given is functional, organism-based. (In general: Protection from cytopathic effect is a common read-out in antiviral testing.)
Series [2] relates to Human respirovirus 3. Put plainly: Antiviral activity against Parainfluenza virus 3 infected in african green monkey Vero cells assessed as reduction of virus-induced cytopathogenicity at 250 uM. The format is functional, organism-based. A digest of the protocol: (§1)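 Confluent monolayers (HEL fibroblasts, Vero, or HeLa cells as listed) were infected with 100 CCID50 of virus in the presence of varying compound concentrations. Virus-induced cytopathicity or plaque formation was scored once cytopathicity was complete in untreated infected controls. EC50 was taken as the concentration reducing cytopathogenicity or plaque formation by 50%.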

The test system of series [3] is Coxsackievirus B4. Put plainly: Antiviral activity against Coxsackievirus B4 infected in african green monkey Vero cells assessed as reduction of virus-induced cytopathogenicity at 250 uM. The format is functional, organism-based. A digest of the protocol:
as §1

Series [4] deals with Human immunodeficiency virus 2. Put plainly: Antiviral activity against Human immunodeficiency virus 2 ROD infected in human CEM cells assessed as reduction of virus-induced giant cell formation at 250 uM after 4 to 5 days. The class given is functional, organism-based. The note with it: CCRF-CEM. A digest of the protocol: (§2)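 CEM cells at 3 × 10^5 cells/mL were infected with HIV at 100 CCID50 per mL in the presence of compound dilutions. They were held 4–5 days at 37 °C in humidified CO2. Syncytium (giant cell) formation was scored microscopically, and EC50 was taken as the concentration inhibiting giant cell formation by 50%.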

The subject of series [5] is Vesicular stomatitis virus. Description: Antiviral activity against Vesicular stomatitis virus infected in human HEL cells assessed as reduction of virus-induced cytopathogenicity at 250 uM. The format is functional, organism-based. Summed up:
(§3)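 Confluent cell monolayers were infected with 100 CCID50 of virus while exposed to varying compound concentrations. Cytopathicity was scored once it was complete in untreated infected controls. EC50 was taken as the concentration that reduced virus-induced cytopathogenicity by 50%.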

Series [6] has as its system Sindbis virus. Description: Antiviral activity against Sindbis virus infected in african green monkey Vero cells assessed as reduction of virus-induced cytopathogenicity at 250 uM. The format is functional, organism-based. A digest of the protocol: as §1
Series [7] relates to Influenza B virus. Description: Antiviral activity against Influenza B virus infected in dog MDCK cells assessed as reduction of virus-induced cytopathogenicity at 250 uM. The format is functional, organism-based. A digest of the protocol:
as §3

The subject of series [8] is Human alphaherpesvirus 1. Description: Antiviral activity against Herpes simplex virus 1 KOS infected in human HEL cells assessed as reduction of virus-induced cytopathogenicity at 250 uM. The format is functional, organism-based. A digest of the protocol: as §1
Series [9] concerns Vesicular stomatitis virus. Put plainly: Antiviral activity against Vesicular stomatitis virus infected in human HeLa cells assessed as reduction of virus-induced cytopathogenicity at 250 uM. The class given is functional, organism-based. A digest of the protocol:
as §3

Series [10] relates to MDCK. Description: Cytotoxicity against dog MDCK cells assessed as alteration of cell morphology up to 100 uM by microscopic analysis. The class given is cell-based, Canis lupus familiaris. Summed up: (§4)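 Uninfected host-cell cultures were exposed to compound and examined by microscopy. Cytotoxicity was expressed as the minimum cytotoxic concentration (MCC) causing a microscopically detectable alteration of normal cell morphology.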

Series [11] concerns Respiratory syncytial virus. Put plainly: Antiviral activity against Respiratory syncytial virus long infected in human HeLa cells assessed as reduction of virus-induced cytopathogenicity at 250 uM. The format is functional, organism-based. A digest of the protocol:
as §1

In series [12] the test system is Influenza A virus. Put plainly: Antiviral activity against Influenza A virus H3N2 infected in dog MDCK cells assessed as reduction of virus-induced cytopathogenicity at 250 uM. The format is functional, organism-based. Summed up: as §3
Series [13] relates to HEL. Put plainly: Cytotoxicity against human HEL cells assessed as alteration of cell morphology up to 100 uM by microscopic analysis. The format is cell-based. Summed up: as §4
Series [14] deals with Human alphaherpesvirus 2. Description: Antiviral activity against Herpes simplex virus 2 G infected in human HEL cells assessed as reduction of virus-induced cytopathogenicity at 250 uM. The class given is functional, organism-based. The note with it: strain G. A digest of the protocol: as §1
For series [15], the system named is HeLa. Description: Cytotoxicity against human HeLa cells assessed as alteration of cell morphology up to 100 uM by microscopic analysis. The class given is cell-based. A digest of the protocol:
as §4

The test system of series [16] is Human alphaherpesvirus 1. Description: Antiviral activity against thymidine kinase-deficient, ACV-resistant Herpes simplex virus 1 KOS infected in human HEL cells assessed as reduction of virus-induced cytopathogenicity at 250 uM. The format is functional, organism-based. A digest of the protocol: as §3
Series [17] has as its system Human immunodeficiency virus 1. Description: Antiviral activity against Human immunodeficiency virus 1 3B infected in human CEM cells assessed as reduction of virus-induced giant cell formation at 250 uM after 4 to 5 days. The class given is functional, organism-based. Particulars: CCRF-CEM. A digest of the protocol:
as §2

The subject of series [18] is Vero. Put plainly: Cytotoxicity against african green monkey Vero cells assessed as alteration of cell morphology up to 100 uM by microscopic analysis. The note with it: chlorocebus sabaeus. The format is cell-based. A digest of the protocol:
as §4

Series [19] deals with Felid alphaherpesvirus 1. Put plainly: Antiviral activity against Feline herpes virus infected in cat CRFK cells assessed as reduction of virus-induced cytopathogenicity at 250 uM. The format is functional, organism-based.
The test system of series [20] is Mammalian orthoreovirus 1. Put plainly: Antiviral activity against Reovirus 1 infected in african green monkey Vero cells assessed as reduction of virus-induced cytopathogenicity at 250 uM. The class given is functional, organism-based. Summed up: as §1
In series [21] the test system is Punta Toro virus. Description: Antiviral activity against Punta Toro virus infected in african green monkey Vero cells assessed as reduction of virus-induced cytopathogenicity at 250 uM. The format is functional, organism-based. A digest of the protocol:
as §1

Series [22] can be described thus: Cytotoxicity against cat CRFK cells assessed as alteration of cell morphology up to 100 uM by microscopic analysis. The format is cell-based, Felis catus. Summed up:
as §4

In series [23] the test system is Influenza A virus. Put plainly: Antiviral activity against Influenza A virus H1N1 infected in dog MDCK cells assessed as reduction of virus-induced cytopathogenicity at 250 uM. The class given is functional, organism-based. Summed up: as §3

Activity calls are given as the source filed them. The rule behind the calls is not given here.

As to `CCOP(=O)(OCC)[C@H]1C[C@H](C(=O)Nc2ccc(OC)c(OC)c2)ON1C` (mixture of isomers), the inhibition entry in series [1], in series [2], in series [3], in series [4], in series [5] and in series [6] was “inactive” throughout. The inhibition entry in [7], in series [8], in series [9], in series [11], in [12] and in series [14] was “inactive” in each case. The inhibition result in series [16], in series [17], in [19], in series [20], in series [21] and in [23] was “inactive” each time. Besides, the Activity result in series [10], in [13], in [15], in series [18] and in [22] was “Non-toxic” each time.

For the compound `CCOP(=O)(OCC)[C@@H]1C[C@H](C(=O)Nc2cc(OC)c(OC)cc2C#N)ON1C` (mixture of isomers), the inhibition entry in [1], in series [2], in [3], in series [4], in [5] and in [6] was “inactive” in each case. The inhibition result in series [7], in series [8], in series [9], in [11], in series [12] and in series [14] was “inactive” each time. Moreover, the inhibition result in [16], in [17], in series [19], in series [20], in series [21] and in [23] was “inactive” each time. The Activity entry in series [10], in [13], in series [15], in series [18] and in series [22] was “Non-toxic” throughout.

Turning to `CCOP(=O)(OCC)[C@@H]1C[C@H](C(=O)Nc2cccc(C)c2)ON1C` (mixture of isomers), the inhibition result in series [1], in [2], in series [3], in series [4], in [5] and in [6] was “inactive” throughout. Further, the inhibition entry in [7], in series [8], in series [9], in [11], in [12] and in series [14] was “inactive” throughout. In addition, the inhibition entry in series [16], in series [17], in series [19], in series [20], in series [21] and in series [23] was “inactive” each time. Besides, the Activity result in series [10], in series [13], in series [15], in series [18] and in series [22] was “Non-toxic” each time.

Turning to `CCOc1ccc(NC(=O)[C@H]2C[C@H](P(=O)(OCC)OCC)N(C)O2)cc1` (mixture of isomers), the inhibition result in series [1], in series [2], in [3], in series [4], in series [5] and in [6] was “inactive” throughout. The inhibition entry in series [7], in series [8], in series [9], in [11], in [12] and in [14] was “inactive” throughout. Moreover, the inhibition entry in series [16], in series [17], in series [19], in [20], in [21] and in series [23] was “inactive” throughout. Moreover, the Activity entry in series [10], in series [13], in series [15], in series [18] and in series [22] was “Non-toxic” each time.

For the compound `CCOP(=O)(OCC)[C@@H]1C[C@H](C(=O)Nc2ccccc2C(C)=O)ON1C` (mixture of isomers), the inhibition result in series [1], in series [2], in series [3], in series [4], in [5] and in [6] was “inactive” each time. Besides, the inhibition entry in series [7], in [8], in series [9], in series [11], in [12] and in series [14] was “inactive” each time. The inhibition entry in [16], in series [17], in series [19], in series [20], in series [21] and in [23] was “inactive” throughout. The Activity entry in [10], in [13], in [15], in series [18] and in series [22] was “Non-toxic” throughout.

Take `CCOc1ccc(NC(=O)[C@H]2C[C@@H](P(=O)(OCC)OCC)N(C)O2)cc1` (racemic): the inhibition result in [1], in series [2], in [3], in [4], in [5] and in [6] was “inactive” each time. Moreover, the inhibition result in [7], in series [8], in [9], in series [11], in [12] and in series [14] was “inactive” throughout. The inhibition entry in series [16], in series [17], in series [19], in series [20], in series [21] and in series [23] was “inactive” each time. Moreover, the Activity result in series [10], in series [13], in [15], in series [18] and in [22] was “Non-toxic” each time.
